Laboratory results: ChEMBL document CHEMBL4513216, “Probing the Open Global Health Chemical Diversity Library for Multistage-Active Starting Points for Next-Generation Antimalarials” (ACS Infect Dis, 2020)

Assay: Toxicity liver stage against HepG2, at 10uM
Format: cell-based
Parameters: test concentration 10 uM, cell line HepG2-A16-CD81EGFP
Details: human, HepG2-A16-CD81EGFP cells; read-out: INHIBITION
Summary of the method: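 Uninfected HepG2-A16-CD81EGFP cells, 3 × 10^3 per well, 1536-well, plated on prespotted compound at 10 μM final, parasite-free screening media added to match infected plates; puromycin 10 μM positive, DMSO 0.5% negative; run in parallel with 48 h PbLuc assay at 37 °C, 5% CO2; viability by CellTiter-Glo luminescence, normalized to controls.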

CC(C)(C)c1c[nH]c([C@@H]2COCCN2C2CCOCC2)n1
cytotoxicity at 10 µM: -5.8%

CO[C@H]1COCCN(C(=O)c2ccno2)C1
cytotoxicity at 10 µM: 2.42%

O=C(NC[C@H]1C[C@@H]2CCN1C[C@@H]2CN1CCCCC1)c1ccco1
cytotoxicity at 10 µM: 7.32%

CCN1CC(COc2ccccc2)Oc2ncccc2S1(=O)=O (centres undefined)
cytotoxicity at 10 µM: -0.947%

Cn1nnc2c(sc3nc(N4CCOCC4)c4c(c32)CCC4)c1=O
cytotoxicity at 10 µM: -12.4%

COC(=O)CNC(=O)Cn1ccc2ccc(F)cc21
cytotoxicity at 10 µM: -1.33%

Cc1cc(S(=O)(=O)NCC(O)c2sccc2C)ccc1F (centres undefined)
cytotoxicity at 10 µM: -1.81%

COC1(CNC(=O)c2ccoc2)CCSC1 (centres undefined)
cytotoxicity at 10 µM: -10.8%

COC1CCN(c2ccc(NC(=O)Cn3cccc3)cc2)CC1
cytotoxicity at 10 µM: 2.99%

CC(C)NC(=O)N1CCOC2(CCNCC2)C1
cytotoxicity at 10 µM: -2.69%

NCC1[C@H]2CN(Cc3cccc(Cl)c3)C[C@@H]12 (some centres undefined)
cytotoxicity at 10 µM: -9.17%

Cc1cc(C(=O)N2CCCC3(COCCN(c4ccccc4)C3)C2)[nH]n1 (centres undefined)
cytotoxicity at 10 µM: -1.56%

C[C@H]1C[C@H]2CN(C(=O)c3cccc4c3OCCO4)CC[C@H]2O1
cytotoxicity at 10 µM: -0.91%

O=S(=O)(C1CC1)N1CCc2ncnc(-c3ccsc3)c2CC1
cytotoxicity at 10 µM: 4.8%

CC(C)NC(=O)N1CCOC2(CCCN(c3cccc(C#N)c3)C2)C1 (centres undefined)
cytotoxicity at 10 µM: 11.8%

CS(=O)(=O)N1CCN(C(=O)c2cccc(Cl)c2)CC2(CNC(=O)C2)C1 (centres undefined)
cytotoxicity at 10 µM: 6.86%

COc1ccc(-c2noc(C(=O)NCCN3CCCCC3)n2)cc1OC
cytotoxicity at 10 µM: -6.24%

CC(C)N(C)Cc1nnc2n1CCCN(C(=O)c1ccco1)C2
cytotoxicity at 10 µM: -1.17%

NC(=O)C1CCN(C(=O)c2ccc(Cn3cc(Br)cn3)cc2)CC1
cytotoxicity at 10 µM: -6.24%

Cc1nc(-c2cccc(Cl)c2)n(CC(=O)NCC2CCCO2)c(=O)c1C (centres undefined)
cytotoxicity at 10 µM: -7.04%

O=C(Cc1ccc(Cl)cc1)N[C@@H]1CCC[C@@H](O)[C@@H]1O
cytotoxicity at 10 µM: 2.3%

O=C(Cn1ccnc1)N1CC[C@H](Oc2cccc(F)c2)[C@@H](O)CC1
cytotoxicity at 10 µM: -0.59%

CN(CCc1ccccc1)Cc1c(C2CC2)[nH]c2ncccc12
cytotoxicity at 10 µM: 0.145%

CC(=O)N1CCC(Cc2cccc(-c3ccnn3C)n2)CC1
cytotoxicity at 10 µM: 6.3%

OCCN1CCC(Cc2nccs2)CC1
cytotoxicity at 10 µM: 5.97%

Cc1cc(-c2cc(N)c(=O)n(CC(=O)NC3CCCCC3)n2)c(C)o1
cytotoxicity at 10 µM: 6.79%

O=C(c1noc2c1CCCC2)N1CCCC(c2nccs2)C1 (centres undefined)
cytotoxicity at 10 µM: -2.66%

Cc1cc(CN2CCN(Cc3ccc(C#N)cc3OC(F)F)CC2)no1
cytotoxicity at 10 µM: 1.81%

Cc1ccc(O)c(C(=O)NCCCS(=O)(=O)Cc2ccccc2)c1
cytotoxicity at 10 µM: 33.6%

CCN(Cc1ccoc1)C(=O)c1ccncc1O
cytotoxicity at 10 µM: 6.85%

Cc1ccc(N(CCC#N)C(=O)CCc2cscn2)cc1C
cytotoxicity at 10 µM: 6.36%

CC(C(=O)N1CCCC1)N1CCN(c2ncc(Cl)cn2)CC1 (centres undefined)
cytotoxicity at 10 µM: -3.34%

O=C(COc1ccc(Br)cc1F)Nc1cn[nH]c1
cytotoxicity at 10 µM: -24.1%

NC(=O)C1CCCN1CCCc1ccc(C(F)(F)F)cc1 (centres undefined)
cytotoxicity at 10 µM: 0.936%

Cc1cc(CN(C)C(=O)NCc2ccco2)no1
cytotoxicity at 10 µM: 1.58%

Cc1ccc(CNc2ccc(N3CCC(CO)CC3)cn2)o1
cytotoxicity at 10 µM: 19.1%

O=C1CN(c2ccc(CNC(=O)Nc3nccs3)cc2)CCN1
cytotoxicity at 10 µM: 1.93%

Cc1cc(C)n(CC(=O)N(CC2CN(C)CCO2)c2nccs2)n1 (centres undefined)
cytotoxicity at 10 µM: -5.85%

CC(=O)c1cccc(NC(=O)CN2CCCCC2C)c1 (centres undefined)
cytotoxicity at 10 µM: -0.684%

Cc1cc(C)n(-c2cncc(N3CCN(C(=O)C(C)C)CC3)n2)n1
cytotoxicity at 10 µM: -2.9%

CCS(=O)(=O)CC(=O)N1CCCC1c1noc(C2CC2)n1 (centres undefined)
cytotoxicity at 10 µM: -12.9%

Cc1csc(CNC(=O)NC2CCCc3c2cnn3CCO)n1 (centres undefined)
cytotoxicity at 10 µM: 13.7%

CN(C)C(=O)CCCn1ccc(NC(=O)NCc2cccc(F)c2)n1
cytotoxicity at 10 µM: 6.85%

CCc1nc(CN2CCCN(CC(=O)N3CCOCC3)CC2)no1
cytotoxicity at 10 µM: -10.2%

COc1cc(NC(=O)c2ccc(C)c(F)c2)c(C(=O)N(C)C)cc1OC
cytotoxicity at 10 µM: 2.82%

CNc1cc(N2CCCC2CNCc2cccc(C#N)c2)ncn1 (centres undefined)
cytotoxicity at 10 µM: -10.7%

CCc1nnc2n1CCN(C(=O)c1cnc(C3CC3)s1)C2
cytotoxicity at 10 µM: 9.21%

CC1(C)CN(CC(F)(F)F)CCN1CC(=O)NC1CC1
cytotoxicity at 10 µM: 12.5%

CC(C)N(C)CC(=O)NCC(O)c1cc2ccccc2s1 (centres undefined)
cytotoxicity at 10 µM: -3.91%

O=C(NC1CCN(C(=O)C2CCCCC2)C1)c1ccncc1Cl (centres undefined)
cytotoxicity at 10 µM: 10.4%

Cc1cc(CN(CCO)c2ccc(Br)cc2)on1
cytotoxicity at 10 µM: 1.78%

COC(=O)c1ccc(CCn2cnc(C#N)n2)cc1
cytotoxicity at 10 µM: -3.15%

CCC1COCCN1C(=O)NCc1nccn1CCc1ccccc1 (centres undefined)
cytotoxicity at 10 µM: 4.42%

CC(=O)NC1CCCN(C(=O)CNc2cccc(C)c2Cl)C1 (centres undefined)
cytotoxicity at 10 µM: -4.69%

COc1nn(C)c2c1CCCN(C(=O)c1c[nH]cn1)C2
cytotoxicity at 10 µM: -100%

CN(Cc1cccnc1)C[C@H]1OC[C@@H]2CCN(c3ncccn3)C[C@@H]21
cytotoxicity at 10 µM: -108%

CN(C)C(=O)N1C[C@@H]2COC[C@]2(CNS(C)(=O)=O)C1
cytotoxicity at 10 µM: -1.47%

Cn1ccnc1CN1CCN(Cc2ccncc2)[C@@H]2CS(=O)(=O)C[C@@H]21
cytotoxicity at 10 µM: 1.5%

OC1(CN2CCCC2)CCCN(c2ncnc3[nH]cnc23)C1 (centres undefined)
cytotoxicity at 10 µM: 11.3%

Cc1cc(NC(=O)Cn2ccc(-c3ccc4c(c3)OCO4)n2)n(C)n1
cytotoxicity at 10 µM: 6.28%

Cn1cc(C(=O)N2CCC(c3ncc[nH]3)CC2)cn1
cytotoxicity at 10 µM: -5.42%

O=S(=O)(NCCn1cc(C2CCOC2)nn1)c1ccc(Cl)cc1 (centres undefined)
cytotoxicity at 10 µM: -4.89%

O=C(O)c1cnc(N2CC[C@H](N3CCOCC3)[C@H](CCCO)C2)c(Cl)c1
cytotoxicity at 10 µM: 4.6%

CN(C)C(C(=O)N1CCC(c2ncc[nH]2)CC1)c1ccc2c(c1)OCO2 (centres undefined)
cytotoxicity at 10 µM: 2.8%

Cc1c(CN(C)c2cc(C3CCCNC3)ncn2)[nH]c2ccccc12 (centres undefined)
cytotoxicity at 10 µM: 1.99%

CCc1[nH]c2c(CNc3cncc(C(=O)N(C)C)n3)cc(C)cc2c1C
cytotoxicity at 10 µM: -10.2%

COc1cc(N(C)CCCn2nc(C)cc2C)ncn1
cytotoxicity at 10 µM: 1.6%

CCCc1nc(C(=O)N(C)Cc2cnn(-c3cccc(OC)c3)c2)cs1
cytotoxicity at 10 µM: 6.39%

COc1cc2c(cc1CN1CCCCC1CN1CCOCC1)CCC2 (centres undefined)
cytotoxicity at 10 µM: -4.57%

Cc1n[nH]c(C)c1NC(=O)CN1CCCC1c1noc(C(C)C)n1 (centres undefined)
cytotoxicity at 10 µM: 6.45%

Cc1cccc(-c2noc(CN3CC(n4cccn4)C3)n2)c1
cytotoxicity at 10 µM: -0.0158%

COc1cc(CCC(=O)NC(C)C(=O)O)ccc1OCC(F)(F)F (centres undefined)
cytotoxicity at 10 µM: -2.15%

CC(NC(=O)NCc1c(F)cccc1Cl)(C(=O)O)c1ccco1 (centres undefined)
cytotoxicity at 10 µM: -3.23%

CN(Cc1ccco1)C(=O)Nc1cc(C(F)(F)F)c[nH]c1=O
cytotoxicity at 10 µM: 2.79%

CCn1ccnc1CN1CCN(CCOc2ccccc2C#N)CC1
cytotoxicity at 10 µM: -8.21%

COc1ccc(OCCN2CCN(Cc3nccn3C)CC2)cc1
cytotoxicity at 10 µM: -6.25%

CCc1cnc(CN(C(C)=O)C2CCN(CCc3ccccn3)C2)o1 (centres undefined)
cytotoxicity at 10 µM: -2.72%

CCc1ccc(S(=O)(=O)Nc2cc(C(=O)O)ccc2F)s1
cytotoxicity at 10 µM: -8.27%

N#CCCN(C(=O)CN1CCCC1c1cccs1)c1ccccc1F (centres undefined)
cytotoxicity at 10 µM: -9.1%

CCC(C)N(CCOC)Cc1nc2c(cnn2C)c(=O)[nH]1 (centres undefined)
cytotoxicity at 10 µM: -12.4%

COc1c(C2CCCN2C(=O)c2nccnc2N)c(C)nn1C (centres undefined)
cytotoxicity at 10 µM: -5.55%

CN(Cc1ccc2c(c1)OCO2)Cc1nc2c(cnn2C)c(=O)[nH]1
cytotoxicity at 10 µM: -3.63%

O=C(NCC1CC1)N1CCN(Cc2ccc3c(c2)OCCO3)CC1
cytotoxicity at 10 µM: -4.3%

O=C(CN1CC(n2cccn2)C1)NCCc1c[nH]c2ccccc12
cytotoxicity at 10 µM: -4.74%

Cc1cccc(N2CCN(C(=O)Nc3cnn(CC(N)=O)c3)CC2)c1
cytotoxicity at 10 µM: -8.31%

Cc1noc2ncc(C(=O)NCC3CCN(C(C)C)C3)cc12 (centres undefined)
cytotoxicity at 10 µM: -12.4%

CCn1cc(NC(=O)NCC(c2cccs2)N(C)C)cn1 (centres undefined)
cytotoxicity at 10 µM: -2.66%

CCc1nc2n(n1)CC(NCC(=O)Nc1cc(C)on1)CC2 (centres undefined)
cytotoxicity at 10 µM: -7.21%

CN(C)c1ccc(NC(=O)NCc2ccccn2)cn1
cytotoxicity at 10 µM: -3.34%

Cn1cc(N2CC3(CCN(Cc4ccccc4)CC3)OCC2=O)cn1
cytotoxicity at 10 µM: 5.25%

Cn1cc(CN2C[C@@H]3COC[C@]3(C(=O)NCc3ccccn3)C2)cn1
cytotoxicity at 10 µM: -1.07%

Cc1cnc(N2CC[C@@H]3OC(COCC(=O)N(C)C)CC[C@@H]32)nc1 (some centres undefined)
cytotoxicity at 10 µM: 7.98%

Cc1ccc(CN2CCc3c(CN(C)C)n[nH]c3C2)s1
cytotoxicity at 10 µM: 1.93%

CC(C)n1cnc2c1C(C(=O)N1CCCC1)N(CC1CC1)CC2 (centres undefined)
cytotoxicity at 10 µM: 6.59%

Cc1nc(CO[C@@H]2CN(Cc3ccsc3)[C@@H]3COC[C@@H]32)cs1
cytotoxicity at 10 µM: 3.04%

Cc1ccc(C(=O)N2CCOCC3(CCN(C4CCOCC4)C3)C2)o1 (centres undefined)
cytotoxicity at 10 µM: -0.152%

COC1COC2(CCN(CC3CCOCC3)CC2)C1 (centres undefined)
cytotoxicity at 10 µM: -110%

c1cncc(OCC2CC3(CCN(CC4CC4)CC3)CO2)c1 (centres undefined)
cytotoxicity at 10 µM: 4.95%

c1ccc(CO[C@H]2CO[C@@]3(CCN(Cc4ccoc4)C3)C2)nc1
cytotoxicity at 10 µM: -15.3%

Cn1nccc1-c1ncc2c(c1C(=O)O)CCN(Cc1cccnc1)C2
cytotoxicity at 10 µM: 8.07%

c1cncc(CN2CCOC(c3ncn4c(C5CC5)cccc34)C2)c1 (centres undefined)
cytotoxicity at 10 µM: 1.79%

Cc1ccc(CN2C[C@@H]3CN(CC4CCOCC4)CCO[C@@H]3C2)s1
cytotoxicity at 10 µM: -12.7%

Cc1nc(CN2CCOCC3(CCN(c4ccccn4)C3)C2)cs1 (centres undefined)
cytotoxicity at 10 µM: 12.8%

O=C(NCCc1ccccn1)[C@@]12CCO[C@@H]1CCN(C1CCC1)C2
cytotoxicity at 10 µM: 8.03%

COCC1Cn2nnc(-c3cnn(C)c3)c2CN1Cc1ccoc1 (centres undefined)
cytotoxicity at 10 µM: 6.44%

O=C1CO[C@@H]2CN(Cc3cccs3)C[C@H]2N1Cc1ccncc1
cytotoxicity at 10 µM: 2.08%

CCN1CC[C@]2(CN(Cc3nccs3)C[C@H]2c2ccccc2)C1=O
cytotoxicity at 10 µM: 4.89%

COCCN1C[C@@H](C)[C@@]2(COCCN(C(=O)c3ccno3)C2)C1
cytotoxicity at 10 µM: 7.4%

O=C(CSc1nc2n[nH]cc2c(=O)n1-c1ccccc1)N1CCOCC1
cytotoxicity at 10 µM: -8.21%
